For assay [1], the species on record is Cavia porcellus. Description: Relative activity with respect to Histamine on guinea pig ileum.. The class given is functional. Summed up:
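Guinea pig ileum segments (either sex), 1.5 cm, mounted isotonically under 5 mN preload in Tyrode solution with 0.1 μM atropine, 95% O2/5% CO2 gassed, 37 °C. […] Potency is read from graphically analysed concentration–effect curves as geometric means.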

For assay [2], the target named is Histamine H1 receptor (Cavia porcellus) (UniProt P31389). The experiment in a line: Contractile effect on isolated guinea pig aorta is a measure of H1 (histamine) receptor agonistic activity relative to histamine. The class given is functional, tissue-based. The gist of the method:
(§1)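 Endothelium-denuded 4–6 mm guinea pig thoracic aortic rings, isometric (preload 10 mN), modified Krebs-Henseleit, 37 °C, 95% O2/5% CO2. […] Cumulative curves with 30 μM corticosterone, 100 μM cimetidine, 0.1 μM (R,S)-propranolol and phentolamine present.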

The target is the same in assay [3]. The experiment in a line: H1-Histamine receptor agonism on Guinea pig aorta was evaluated as Intrinsic activity given as 1.0 with respect to histamine (paired 't'test;p>0.05). The class given is functional, tissue-based. The gist of the method: as §1
Assay [4] shares this target. The experiment in a line: Contractile effect on isolated guinea pig ileal segments is a measure of H1 (histamine) receptor agonistic activity relative to histamine. The class given is functional.
The target is the same in assay [5]. Description: H1-Histamine receptor agonism on guinea pig ileum as intrinsic activity given as 1.0 with respect to histamine (paired 't'test; p>0.05). The class given is functional, tissue-based.
Assay [6] shares this target. The experiment in a line: Contractile effect on isolated guinea pig ileal segments by H1 (histamine) receptor agonism. It is filed as functional.
For assay [7] the target is unchanged. The experiment in a line: Contractile effects on guinea pig aorta as histamine H1 receptor agonism. It is filed as functional, tissue-based. The gist of the method: as §1
The target is the same in assay [8]. Description: The H1 receptor-mediated nature of the ileum contractionhas been verified by competition experiments with the H1 receptor antagonist mepyramine. The class given is functional, tissue-based.

The results in this text go back to ChEMBL document CHEMBL1128295 (J Med Chem, 1995).

Chain of Histamine H1 receptor (Cavia porcellus) (P31389 whole entry): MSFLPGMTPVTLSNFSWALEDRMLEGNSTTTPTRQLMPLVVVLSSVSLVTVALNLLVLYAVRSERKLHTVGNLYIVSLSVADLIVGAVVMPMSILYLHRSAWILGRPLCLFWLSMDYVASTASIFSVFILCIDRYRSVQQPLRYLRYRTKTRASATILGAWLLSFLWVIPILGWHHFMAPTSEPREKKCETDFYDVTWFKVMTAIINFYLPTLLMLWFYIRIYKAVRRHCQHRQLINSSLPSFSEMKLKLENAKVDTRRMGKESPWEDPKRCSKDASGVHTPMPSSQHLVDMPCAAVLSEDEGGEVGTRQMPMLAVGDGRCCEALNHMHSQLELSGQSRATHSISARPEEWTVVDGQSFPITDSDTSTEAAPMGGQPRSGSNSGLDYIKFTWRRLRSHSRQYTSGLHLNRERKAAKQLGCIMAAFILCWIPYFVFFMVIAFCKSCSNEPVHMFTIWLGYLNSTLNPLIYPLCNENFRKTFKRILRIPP

On to `NCCc1nccs1`, for which the Relative activity in assay [1] was 20%; in assay [2], 18%; in assay [4], 45%. Besides, the Intrinsic activity in assay [3] amounted to 1.02; in assay [5], 1. In assay [6], this molecule returned a pD2 of 6.36. Further, the pKb in assay [7] worked out at 9.02; in assay [8] it was 9.17.
